Experimental data as given in ChEMBL document CHEMBL4513216, “Probing the Open Global Health Chemical Diversity Library for Multistage-Active Starting Points for Next-Generation Antimalarials” (ACS Infect Dis, 2020).

Assay: Toxicity liver stage against HepG2, at 10uM
Format: cell-based
Design: test concentration 10 uM, cell line HepG2-A16-CD81EGFP
Conditions: human, HepG2-A16-CD81EGFP cells; read-out: INHIBITION
In short: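 Uninfected HepG2-A16-CD81EGFP cells, 3 × 10^3 per well, 1536-well, plated on prespotted compound at 10 μM final, parasite-free screening media added to match infected plates; puromycin 10 μM positive, DMSO 0.5% negative; run in parallel with 48 h PbLuc assay at 37 °C, 5% CO2; viability by CellTiter-Glo luminescence, normalized to controls.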

SMILES | cytotoxicity at 10 µM
CCN(C(=O)c1cccc2c1OCO2)c1ccccc1 | 0.944%
CCOC(=O)CNC(=O)NCc1cccn1Cc1ccccc1F | -2.24%
CCN(CC)c1nc2ccsc2c(=O)n1CCC(=O)NCc1ccco1 | 9.87%
COC1CN(C(=O)NC2CCCC2)CCC(=O)N(C)c2ccccc21 (stereo unspecified) | -9.35%
Cc1ccc(C(=O)N2CC[C@@]3(O)CCCC[C@H]3C2)cc1 | -45.1%
Cn1nnnc1SC1CCc2ccccc2NC1=O (stereo unspecified) | -3.22%
Cc1ccsc1C(O)CNC(=O)Cc1ccc(F)cc1 (stereo unspecified) | 3.15%
O=C(c1ccccc1F)N1CCN(c2ccc(-n3cccc3)nn2)CC1 | 53.2%
CCCS(=O)(=O)NCc1nc(C)cc(N2CCCC2)n1 | 8.09%
Cc1ccsc1C(=O)N1CCC2(CC(C(=O)N(C)C(C)C)=NO2)C1 (stereo unspecified) | -126%
COCC(=O)N1CCCn2c(CN3CCCC3)nnc2C1 | -130%
CCN1CC2(CC1=O)CN(C(=O)c1ccsc1)CCN(C(=O)N(C)C)C2 (stereo unspecified) | 3.01%
CC/N=c1\nc(NCC)nc2n1C(O)(Nc1cc(Cl)ccc1Cl)CS2 (stereo unspecified) | 51.8%
Cc1cc(C)n(C(=O)c2cn(C)nc2S(=O)(=O)N2CCSCC2)n1 | -2.64%
O=C1CC(c2cccc(Cl)c2)c2snc(C(=O)O)c2N1 (stereo unspecified) | 2.91%
O=C(O)c1ccccc1-c1ccc(CNC(=O)C2CCOCC2)cc1 | 1.33%
CN1CCC(Cc2cncc(-c3ccccc3C(=O)O)n2)C1 (stereo unspecified) | -7.19%
O=C(Cn1ccnc1)N1C[C@@H]2CC[C@H](Oc3ccc(Cl)cc3)[C@@H]2C1 | -3.8%
Cc1cnccc1CN1CC[C@@](C)(O)[C@H](Oc2cccc(F)c2)C1 | 1.52%
CCc1nnc(Nc2cccc(C3CCN(CCO)CC3)n2)s1 | -6.41%
CCCN(CCn1c(=O)oc2ccccc21)CC1CC1 | 1.78%
O=C(Nc1cc(Cl)ccc1N1CCCCC1)c1ccccn1 | -55%
Cc1ccc(-n2cc(C)cn2)c(NC(=O)NC2(C)CCOC2)c1 (stereo unspecified) | -43.2%

SMILES | cytotoxicity at 10 µM
CCS(=O)(=O)CCCN1CCSCC1c1ccc(Cl)cc1 (stereo unspecified) | -5.05%
COc1ccccc1CC(C)(C)C(=O)NCC(=O)Nc1cccnc1 | 9.21%
CSCCC(NC(N)=O)C(=O)NCc1ccc(-n2cccn2)cc1 (stereo unspecified) | 18%
CSCc1cc(F)ccc1CNC(=O)N1CCC(CO)CC1 | 1.82%
O[C@H]1Cc2ccccc2[C@H]1Nc1ncccc1C(F)(F)F | 5.95%
COc1ccc(C2CCCN2C(=O)NCCCn2cccn2)cc1 (stereo unspecified) | 7.53%
Cc1cc(C)cc(C(=O)Nc2cccc(CN3CCCC3C(N)=O)c2)c1 (stereo unspecified) | 4.38%
CCC(CNC(=O)c1ccccc1Br)N1CCc2ccccc2C1 (stereo unspecified) | 16.6%
CC(C)CCCC(C)NC(=O)c1ccc(OCC(N)=O)cc1 (stereo unspecified) | 10.2%
OC(CN(Cc1ccccc1)Cc1ccccn1)c1cccs1 (stereo unspecified) | 0.174%
Cc1ccc(S(=O)(=O)Nc2ccc(-n3cccc3C(=O)O)c(C)c2)cc1 | -3.94%
Cc1ccccc1CN(C)C(=O)Cn1nc(-c2ccc(F)cc2)oc1=O | -19.3%
CCc1nc(CN2CCCC(N(C)CCc3cccs3)C2)no1 (stereo unspecified) | 15.5%
Cc1cnn(CC(C)NCc2nc(-c3ccccn3)no2)c1 (stereo unspecified) | 0.234%
c1cc(NCc2cscn2)cc(OCCN2CCCCC2)c1 | -20.7%
Cn1cc(NC(=O)c2cccc(Cl)c2)c(=O)n(C)c1=O | -1.86%
CC(C)(C)n1nc(C2CC2)cc1C(=O)NC1CCN(CC(N)=O)CC1 | -2.06%
CCS(=O)(=O)c1ccc2c(c1)OCCCO2 | -2.3%
CCN(c1ccccc1)S(=O)(=O)c1cc(C(=O)O)cc2c1CCC2 | 9.69%
CCN(CC1CCOC1)C(=O)c1cc(Cl)c2c(c1)OCO2 (stereo unspecified) | 8.88%
CC(CCNC(=O)NCCc1ccncc1)c1ccccc1 (stereo unspecified) | -5.82%
CN(Cc1ccncc1)C(=O)NCc1cn(-c2ccccc2)nn1 | -55.7%
O=C(NCc1ccccc1OCC1CC1)C1CCOC1 (stereo unspecified) | 4.94%

SMILES | cytotoxicity at 10 µM
CC(=O)Nc1ccc(C(=O)N(C)Cc2ccc(F)cc2F)s1 | 6.43%
Cc1nnc(CSCc2ccc(OCC(F)(F)F)nc2)o1 | 2.49%
Clc1ccc(CNc2cnn(CCN3CCOCC3)c2)cc1Cl | 3.2%
O=C(CCN1CCCCC1c1cc2ccccc2[nH]1)N1CCOCC1 (stereo unspecified) | 7.82%
COCCC(=O)N1CCN(CC2CC2)c2ncccc2C1 | -96.7%
Cc1ccc(CN2CCC3(CC(C(=O)NC4CCC4)=NO3)C2)o1 (stereo unspecified) | -97.5%
CC(C)[C@@H](CO)Nc1cc(-c2cn[nH]c2)ncn1 | -11.3%
CN1C[C@@H](N)C[C@H]1C(=O)N1CCC(CCCc2ccccc2)CC1 | -8.29%
CN(Cc1csc(-c2cccs2)n1)Cc1cccnc1N | -1.06%
Cn1c(CN2CCC(OCc3cccnc3)CC2)cc2ccccc21 | -2.65%
CCC(C(=O)NC1(C(N)=O)CCCC1)n1cccn1 (stereo unspecified) | -9.13%
CCc1ncc(CN2CCOC(Cc3cccc(F)c3)C2)cn1 (stereo unspecified) | 0.0753%
Cc1nc(CCNC(=O)C(N)c2c(C)n[nH]c2C)sc1C (stereo unspecified) | 2.08%
Cc1nn(C)c(C)c1NC(=O)c1cccc(CN2CC[C@H](O)C2)c1 | 1.08%
CCN(Cc1ccncc1)C1CCCN(C/C=C/c2ccc(F)cc2)C1 (stereo unspecified) | 6.61%
CCC1CN(C(=O)c2csc3nc(-c4ccc(Cl)cc4)cn23)CCN1 (stereo unspecified) | 1.6%
CC(C)(O)CCc1cccc(C(=O)NCc2nccs2)c1 | -50.7%
O=c1c2cccc(Cl)c2ncn1C1CCNC1 (stereo unspecified) | -41.2%
CN(C)c1nc2c(c(N(C)C)n1)CCN(C(=O)CN1CCC(O)CC1)C2 | 5.31%
CN(C)CCNc1ccc(-c2nc(COc3ccccc3)no2)cn1 | 10.2%
Cc1n[nH]c(CN2CCN(CC3CC3)[C@@H]3CS(=O)(=O)C[C@@H]32)n1 | -15.8%
Cc1nc(-c2cn(CCN)nn2)n(-c2ccc3c(c2)CCC3)n1 | 2.86%
CSCCC1c2nc[nH]c2CCN1Cc1cncn1C (stereo unspecified) | 13.3%

SMILES | cytotoxicity at 10 µM
CC[C@@]1(O)CCN(Cc2cc(C3CCCCC3)no2)C[C@H]1O | -4.18%
CC1CCCN(c2ccc(C(N)=O)cc2NC(=O)CC2=CCNCC2)C1 (stereo unspecified) | -46.3%
CCn1c(CC2CCN(C(=O)C3CCOC3)CC2)nn(C)c1=O (stereo unspecified) | -18%
COCCc1noc(CN2C(=O)OC[C@@H]2C(C)C)n1 | -8.93%
CCN1CCN(Cc2nc(CCc3ccccc3)n[nH]2)CC1 | -10.7%
Cc1noc(-c2ccnc(Oc3ccccc3CN3CCCCC3)c2)n1 | -1.76%
CC(CN1CCC(c2ccccc2)CC1)n1cnc2ccccc21 (stereo unspecified) | 15.5%
CCc1[nH]c2c(CNc3cnccn3)cc(F)cc2c1C | -2.61%
O=c1c2ccc(C(F)(F)F)cc2ncn1CCCN1CCCCC1CO (stereo unspecified) | -5.98%
Cc1nonc1C1CCCN1Cc1ccc(C(=O)Nc2nccs2)cc1 (stereo unspecified) | 76.7%
Cc1ccc(CN2CCN(c3cncc(N(C)C)n3)CC2=O)cc1C | -2.53%
CN1CCCC2(CC1)CCN(C(=O)CCc1ccccc1O)CC2 | -32.1%
COCCCN1CCC(C(=O)c2cc(F)ccc2F)CC1 | -10.9%
O=C(N1CCCCC1)N1CCN(CC(O)c2ccccc2)CC1 (stereo unspecified) | -7.45%
Cc1ccoc1C(=O)NC1CCN(Cc2cccc3ccccc23)CC1 | 0.561%
CCn1cnnc1CNC(=O)c1cc(Cl)ccc1F | -7.75%
Cc1ccc(NC2CCN(C(=O)COCC3CC3)CC2)nn1 | 0.132%
Cc1nc(C)n(CC2CCCN(Cc3noc(C)n3)C2)n1 (stereo unspecified) | -1.87%
Cc1nc(C)n(C2CCCN(C(=O)c3cccc4cn[nH]c34)C2)n1 (stereo unspecified) | -8.86%
CCNC(=O)CCc1c(C)nc2cc(O)nn2c1C | -12.6%
CCc1ncncc1C(=O)N1CCCN(Cc2ccc(C)cc2)CC1 | -0.611%
O=C(c1cc(C2CC2)on1)N1CCCC(n2cncn2)C1 (stereo unspecified) | -14%
CCCC1CCCN(Cc2csc(-c3cnn(C)c3)n2)CC1 (stereo unspecified) | -1.47%

SMILES | cytotoxicity at 10 µM
NC(=O)C1CCCN(C(=O)c2cnc3c(cnn3C3CCCC3)c2)C1 (stereo unspecified) | -5.54%
NC(=O)CC1CCN(C(=O)NCc2ccccc2-n2cccn2)CC1 | 2.19%
COC(=O)c1cccn1C1CCN(Cc2ccccc2)CC1 | -12%
Clc1ccc(C2(CNC3=NCCN3)CC2)cc1 | 7.38%
Cc1cc(C(=O)N2CCc3nc(N4CCOCC4)nc(C)c3C2)c(C)o1 | -110%
Cc1nc2c(c(NC3CC3)n1)CCN(C(=O)CCO)CC2 | -68.3%
COCC1CN(CC2CC2)Cc2nn(CC3CC3)cc21 (stereo unspecified) | -71.4%
CC(=O)N1[C@H](Cn2cncn2)C[C@@H]2CN(Cc3ccncc3)CC[C@@H]21 | 2.24%
CCS(=O)(=O)N1CCCC2(COCCN(c3ccccn3)C2)C1 (stereo unspecified) | -1.02%
COc1ncccc1CN1C[C@H]2CCN(c3ncccn3)C[C@H]2C1 | 2.66%
COc1ncccc1CN1CCC2(CC1)CC(OCC1CC1)CO2 (stereo unspecified) | 4.33%
O=C(C1CC=CC1)N1C[C@H]2CN(Cc3ccncc3)C(=O)[C@H]2C1 | -86.6%
Cc1cnc(N2C[C@H]3CCCC(N(C)Cc4ccccn4)[C@H]3C2)nc1 (stereo partly specified) | -104%
c1ccc(CN2Cc3nccn3CC(Cn3cccn3)C2)nc1 (stereo unspecified) | -105%
Cn1cc(N2CC3(COCCN(Cc4nccs4)C3)OCC2=O)cn1 (stereo unspecified) | -79.9%
Fc1ccc(CN2CC[C@H]3O[C@@H](COCC4CCOCC4)CC[C@H]32)cc1 | 7.64%
COC[C@@]12CCO[C@@H]1CCN(Cc1ccc(C)s1)C2 | -91.9%
c1cc(CO[C@@H]2CC[C@H]3[C@H]2OCCN3Cc2ccoc2)ccn1 | 10.8%
Cc1nc(CN2C(=O)C[C@H]3[C@H]2CCN3CC2CCOC2)cs1 (stereo partly specified) | -151%
